The subject of assay [1] is Mus musculus. The assay is described as follows: Antidiabetic activity in streptozotocin-induced diabetic ICR mouse assessed as change in blood glucose level at 5 mg/kg after 1 hr by oral sucrose tolerance test (RVb= 11.4 %). It counts as functional. An outline of the steps:
(§1)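 NAD (40 mg/kg ip) then STZ (100 mg/kg ip, 15 min later) diabetic male ICR mice, glucose >140 mg/dL after 7 days. Animals fasted 12 h, dosed orally in 0.05% Tween 80/saline, and given oral sucrose 2 g/kg 30 min later.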

The test system of assay [2] is Mus musculus. The assay is described as follows: Antidiabetic activity in streptozotocin-induced diabetic ICR mouse assessed as change in blood glucose level at 5 mg/kg after 2 hrs by oral sucrose tolerance test (RVb= -4.3 %). The assay is classed as functional. An outline of the steps:
as §1

Assay [3] deals with Mus musculus. The assay is described as follows: Antidiabetic activity in streptozotocin-induced diabetic ICR mouse assessed as change in blood glucose level at 5 mg/kg after 0.5 hr by oral sucrose tolerance test (RVb= 56 %). The assay is classed as functional. An outline of the steps: as §1
Assay [4] has as its system Mus musculus. As to the kind of experiment: Antidiabetic activity in streptozotocin-induced diabetic ICR mouse assessed as change in blood glucose level at 5 mg/kg after 1.5 hrs by oral sucrose tolerance test (RVb= 6.1 %). The assay is classed as functional. An outline of the steps: as §1
Assay [5] concerns the target Alpha-glucosidase MAL62 (Saccharomyces cerevisiae) (UniProt P07265). As to the kind of experiment: Inhibition of yeast alpha-glucosidase assessed as inhibition of p-nitrophenyl-alpha-D-glucopyranoside substrate hydrolysis after 35 mins by spectroscopy.
The species entered for assay [6] is Mus musculus. The assay is described as follows: Antidiabetic activity in streptozotocin-induced diabetic ICR mouse assessed as lowering of blood glucose level by oral sucrose tolerance test. The assay is classed as functional, organism-based. An outline of the steps: as §1
Assay [7] concerns Mus musculus. The assay is described as follows: Antidiabetic activity in streptozotocin-induced diabetic ICR mouse assessed as change in blood glucose level at 31.2 mg/kg after 2 hrs by oral glucose tolerance test (RVb= -12.9 %). It counts as functional.
In assay [8] the test system is Mus musculus. As to the kind of experiment: Antidiabetic activity in streptozotocin-induced diabetic ICR mouse assessed as change in blood glucose level at 56.2 mg/kg after 2 hrs by oral glucose tolerance test (RVb= -12.9 %). It counts as functional.
The subject of assay [9] is Mus musculus. The assay is described as follows: Antihyperglycemic activity in ICR mouse assessed as change in blood glucose level at 56.2 mg/kg at 0.5 hr by oral glucose tolerance test (RVb= 59 %). It counts as functional.
The subject of assay [10] is Mus musculus. As to the kind of experiment: Antidiabetic activity in streptozotocin-induced diabetic ICR mouse assessed as change in blood glucose level at 56.2 mg/kg after 1 hr by oral glucose tolerance test (RVb= 10.3 %). It counts as functional.
In assay [11] the test system is Mus musculus. The assay is described as follows: Antidiabetic activity in streptozotocin-induced diabetic ICR mouse assessed as change in blood glucose level at 10 mg/kg after 1.5 hrs by oral glucose tolerance test (RVb= 0.005 %). The assay is classed as functional.
Assay [12] deals with Mus musculus. As to the kind of experiment: Antidiabetic activity in streptozotocin-induced diabetic ICR mouse assessed as change in blood glucose level at 56.2 mg/kg after 1.5 hrs by oral glucose tolerance test (RVb= 0.005 %). It counts as functional.
In assay [13] the test system is Mus musculus. The assay is described as follows: Antidiabetic activity in streptozotocin-induced diabetic ICR mouse assessed as change in blood glucose level at 31.2 mg/kg after 0.5 hr by oral glucose tolerance test (RVb= 51.9 %). The assay is classed as functional.
Assay [14] has as its system Mus musculus. The assay is described as follows: Antidiabetic activity in streptozotocin-induced diabetic ICR mouse assessed as change in blood glucose level at 10 mg/kg after 2 hrs by oral glucose tolerance test (RVb= -12.9 %). It counts as functional.
In assay [15] the test system is Mus musculus. As to the kind of experiment: Antihyperglycemic activity in ICR mouse assessed as change in blood glucose level at 56.2 mg/kg at 2 hrs by oral glucose tolerance test (RVb= -12 %). It counts as functional.
The test system of assay [16] is Mus musculus. As to the kind of experiment: Antidiabetic activity in streptozotocin-induced diabetic ICR mouse assessed as change in blood glucose level at 10 mg/kg after 1 hr by oral glucose tolerance test (RVb= 10.3 %). It counts as functional.
The subject of assay [17] is Mus musculus. The assay is described as follows: Antihyperglycemic activity in ICR mouse assessed as change in blood glucose level at 31.2 mg/kg at 1.5 hrs by oral glucose tolerance test (RVb= 2.5 %). It counts as functional.
The test system of assay [18] is Mus musculus. As to the kind of experiment: Antidiabetic activity in streptozotocin-induced diabetic ICR mouse assessed as change in blood glucose level at 31.2 mg/kg after 1 hr by oral glucose tolerance test (RVb= 10.3 %). The assay is classed as functional.
The test system of assay [19] is Mus musculus. As to the kind of experiment: Antihyperglycemic activity in ICR mouse assessed as change in blood glucose level at 56.2 mg/kg at 1.5 hrs by oral glucose tolerance test (RVb= 2.5 %). It counts as functional.
Assay [20] deals with Mus musculus. As to the kind of experiment: Antidiabetic activity in streptozotocin-induced diabetic ICR mouse assessed as change in blood glucose level at 56.2 mg/kg after 0.5 hr by oral glucose tolerance test (RVb= 51.9 %). It counts as functional.
Assay [21] concerns Mus musculus. The assay is described as follows: Antihyperglycemic activity in ICR mouse assessed as change in blood glucose level at 31.2 mg/kg after 0.5 hr by oral glucose tolerance test (RVb= 59 %). It counts as functional.
Assay [22] relates to Mus musculus. The assay is described as follows: Antihyperglycemic activity in ICR mouse assessed as change in blood glucose level at 56.2 mg/kg at 1 hr by oral glucose tolerance test (RVb= 1.5 %). The assay is classed as functional.
Assay [23] concerns Mus musculus. As to the kind of experiment: Antihyperglycemic activity in ICR mouse assessed as change in blood glucose level at 31.2 mg/kg at 1 hr by oral glucose tolerance test (RVb= 1.5 %). It counts as functional.
Assay [24] deals with Mus musculus. The assay is described as follows: Antihyperglycemic activity in ICR mouse assessed as change in blood glucose level at 31.2 mg/kg at 2 hrs by oral glucose tolerance test (RVb= -12 %). The assay is classed as functional.
In assay [25] the test system is Mus musculus. The assay is described as follows: Antidiabetic activity in streptozotocin-induced diabetic ICR mouse assessed as change in blood glucose level at 10 mg/kg after 0.5 hr by oral glucose tolerance test (RVb= 51.9 %). The assay is classed as functional.
The test system of assay [26] is Mus musculus. The assay is described as follows: Antidiabetic activity in streptozotocin-induced diabetic ICR mouse assessed as change in blood glucose level at 31.2 mg/kg after 1.5 hrs by oral glucose tolerance test (RVb= 0.005 %). The assay is classed as functional.

The source made the active and inactive calls. The rule behind the calls is not given here.

Alpha-glucosidase MAL62 (Saccharomyces cerevisiae), sequence (P07265 whole entry): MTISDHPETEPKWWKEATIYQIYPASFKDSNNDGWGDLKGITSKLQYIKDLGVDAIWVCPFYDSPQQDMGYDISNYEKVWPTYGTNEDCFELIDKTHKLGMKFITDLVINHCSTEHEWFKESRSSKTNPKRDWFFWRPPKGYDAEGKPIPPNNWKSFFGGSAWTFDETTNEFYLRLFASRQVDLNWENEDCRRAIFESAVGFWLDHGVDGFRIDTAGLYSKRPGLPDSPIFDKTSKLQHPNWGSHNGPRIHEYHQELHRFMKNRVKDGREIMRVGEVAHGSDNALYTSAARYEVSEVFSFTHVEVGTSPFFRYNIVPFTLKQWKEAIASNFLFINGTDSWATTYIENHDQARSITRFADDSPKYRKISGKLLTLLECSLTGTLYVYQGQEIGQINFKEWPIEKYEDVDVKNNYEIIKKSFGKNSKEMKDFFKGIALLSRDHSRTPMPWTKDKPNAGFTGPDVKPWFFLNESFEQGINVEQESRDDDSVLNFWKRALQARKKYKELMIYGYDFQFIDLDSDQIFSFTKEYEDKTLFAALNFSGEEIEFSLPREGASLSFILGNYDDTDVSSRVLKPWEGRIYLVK

As for `C[C@H]1O[C@H](O[C@H]2[C@H](O)[C@@H](O)[C@@H](O[C@H]3[C@H](O)[C@@H](O)C(O)O[C@@H]3CO)O[C@@H]2CO)[C@H](O)[C@@H](O)[C@@H]1N[C@H]1C=C(CO)[C@@H](O)[C@H](O)[C@H]1O` (stereo partly drawn) [ACARBOSE], the Activity with Mus musculus [1] is 0.5%; with Mus musculus [2], 6.8%; with Mus musculus [3] it was -0.4%; in the assay with Mus musculus [4] it was 6.2%; in assay [5], “Dose-dependent effect”. Besides, in the assay listed under Mus musculus [6], the result was Active.
`CCC/C=C1\OC(=O)C2=C[C@H]3CC[C@]21C1C2=C(CC[C@H]13)/C(=C\CCC)OC2=O` (stereo partly drawn): the Activity was 8.8% with Mus musculus [7]; 8.9% in the assay with Mus musculus [8]; 41% in the assay with Mus musculus [9]; 52% in the assay with Mus musculus [10]; 5.7% with Mus musculus [11]; 25% in the assay with Mus musculus [12]. Further, the Activity is on record as 44% in the assay with Mus musculus [13]; -5.5% with Mus musculus [14]; -27% in the assay with Mus musculus [15]; 5.7% in the assay with Mus musculus [16]; -35% in the assay with Mus musculus [17]; 32% in the assay on Mus musculus [18]. Further, the Activity with Mus musculus [19] was -13%; in the assay with Mus musculus [20], 57%; in the assay with Mus musculus [21], 3.8%; in the assay with Mus musculus [22], -3.8%; with Mus musculus [23], -28%; in the assay with Mus musculus [24], -50%. The results for the Activity with Mus musculus [25] and in the assay on Mus musculus [26] were 32% and 23%, respectively. Also, in [5], the outcome was inactive.
As for `C=CCc1cc(OC)c2c(c1)OCO2`, the result in assay [5] was inactive.

The values above are taken from ChEMBL document CHEMBL1764997, “(Z)-3-butylidenephthalide from Ligusticum porteri , an α-glucosidase inhibitor” (J Nat Prod, 2011).
